≈ marks a conversion by molar mass, not a printed value.
Assays:
[1] = target: T1, Endothelin-1 receptor (Homo sapiens) (UniProt P25101); assay: Competitive binding to Endothelin A receptor by displacement of [125I]ET1 (Relative IC50 was calculated as IC50 of compound/IC50 of TBC11251)
T1 sequence (whole entry): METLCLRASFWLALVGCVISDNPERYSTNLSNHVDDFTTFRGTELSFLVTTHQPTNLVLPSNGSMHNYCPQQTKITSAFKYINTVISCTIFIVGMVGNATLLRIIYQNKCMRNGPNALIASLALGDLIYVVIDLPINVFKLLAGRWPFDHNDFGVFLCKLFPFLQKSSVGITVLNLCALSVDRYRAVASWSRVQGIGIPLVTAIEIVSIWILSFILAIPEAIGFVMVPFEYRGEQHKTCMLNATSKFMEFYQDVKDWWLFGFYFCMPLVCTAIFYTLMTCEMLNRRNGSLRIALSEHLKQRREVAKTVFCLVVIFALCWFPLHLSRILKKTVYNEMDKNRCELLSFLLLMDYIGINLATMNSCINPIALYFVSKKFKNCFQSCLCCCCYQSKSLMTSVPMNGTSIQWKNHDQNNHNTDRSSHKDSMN

[2] = target: Endothelin receptor, ET-A/ET-B (Homo sapiens) (UniProt P24530+P25101); assay: Compound was evaluated for the selectivity of ET-A receptors (ET-B IC50/ ET-A IC50); format: protein assay
Sequence of Endothelin receptor, ET-A/ET-B (Homo sapiens) (P24530 whole entry, looked up, one chain of several): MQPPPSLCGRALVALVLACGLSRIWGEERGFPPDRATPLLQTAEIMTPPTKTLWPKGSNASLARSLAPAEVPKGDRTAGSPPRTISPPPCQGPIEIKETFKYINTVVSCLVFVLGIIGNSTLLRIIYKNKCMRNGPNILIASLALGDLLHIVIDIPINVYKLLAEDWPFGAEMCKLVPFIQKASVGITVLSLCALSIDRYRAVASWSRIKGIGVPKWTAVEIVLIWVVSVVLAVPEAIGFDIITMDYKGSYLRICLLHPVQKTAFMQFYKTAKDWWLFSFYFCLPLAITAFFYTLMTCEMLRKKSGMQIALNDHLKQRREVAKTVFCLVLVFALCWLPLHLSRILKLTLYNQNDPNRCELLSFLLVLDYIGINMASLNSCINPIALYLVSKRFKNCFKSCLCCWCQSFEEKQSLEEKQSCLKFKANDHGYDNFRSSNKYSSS

[3] = Compound was evaluated for the aqueous solubility (AS) in mg/mL (Measured in 0.2 M phosphate buffer of pH 7.4); format: physicochemical; conditions: read-out: AS
Procedure, shortened: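 Solubility measured in 0.2 M phosphate buffer, pH 7.4. Where a preformed sodium salt was used, it was measured in saline (9 mg/mL).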

Rattus norvegicus [4] = assay: Compound was evaluated for the effective oral dose in Acute Pulmonary Hypertension Rat Model after administering 2 hours prior to experiment; format: functional
Procedure, shortened: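 Rat model of acute hypoxia-induced pulmonary hypertension. Compound given orally 2 h before hypoxia. Reported value is the lowest tested dose giving 90–100% inhibition of mean pulmonary arterial pressure; mean systemic arterial pressure and heart rate were also monitored. Some entries give % inhibition at 5 mg/kg.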

[5] = Compound was evaluated for the biological half-life when administered orally in Acute Pulmonary Hypertension Rat Model; format: ADME, organism-based; conditions: in vivo, po
Procedure, shortened: (§1)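 Adult Harlan Sprague–Dawley rats received 50 mg/kg by gavage in 0.5% high-viscosity carboxymethyl cellulose (5 mL/kg). Serial 200 μL tail-vein blood samples were taken at selected times into heparin-coated tubes. Red cells were removed by centrifugation and plasma stored at −80 °C. Plasma proteins were precipitated with acetonitrile before HPLC analysis; serum half-life was derived from these samples.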

Rattus norvegicus [6] = assay: Compound was evaluated for the biological half-life when administered orally in Acute Pulmonary Hypertension Rat Model; NM=Not measurable (T1/2 h); format: ADME, organism-based; conditions: in vivo, po; procedure, shortened: as §1

## COCCOCCOCC(=O)Oc1c(C)cc(C)c(NC(=O)c2sccc2S(=O)(=O)Nc2onc(C)c2Cl)c1C
[1]
  Relative ET-A IC50: 0.5

## Cc1noc(NS(=O)(=O)c2ccsc2C(=O)Nc2c(C)c(C)c(C)c(C)c2C)c1Cl
[1]
  Relative ET-A IC50: 1.97
[2]
  Selectivity: 1080

## Cc1cc(C)c(S(N)(=O)=O)c(C)c1NC(=O)c1sccc1S(=O)(=O)Nc1onc(C)c1Cl
[3]
  solubility: 30 mg/mL (≈ 57.8 mM)
Rattus norvegicus [4]
  Effective dose: 5 mg/kg
[5]
  half-life: 1.5 h
[1]
  Relative ET-A IC50: 0.06
[2]
  Selectivity: 27800

## Cc1cc(C)c(NC(=O)c2sccc2S(=O)(=O)Nc2onc(C)c2Cl)c(C)c1CC#N
[3]
  solubility: < 10 mg/mL
Rattus norvegicus [4]
  Effective dose: 5 mg/kg
[5]
  half-life: 2.3 h
[1]
  Relative ET-A IC50: 0.08
[2]
  Selectivity: 32900

## Cc1cc(C)c(CNC(=O)c2sccc2S(=O)(=O)Nc2onc(C)c2Cl)c(C)c1CC#N
[1]
  Relative ET-A IC50: 56.4
[2]
  Selectivity: 95

## Cc1cc(C)c(NC(=O)c2sccc2S(=O)(=O)Nc2onc(C)c2Cl)c(C)c1COC(=S)N(C)C
[1]
  Relative ET-A IC50: 0.21
[2]
  Selectivity: 16200

## Cc1cc(C)c(OCC(=O)O)c(C)c1NC(=O)c1sccc1S(=O)(=O)Nc1onc(C)c1Cl
[1]
  Relative ET-A IC50: 0.05
[2]
  Selectivity: 23000

## Cc1cc(C)c(N2CCCC2)c(C)c1NC(=O)c1sccc1S(=O)(=O)Nc1onc(C)c1Cl
[1]
  Relative ET-A IC50: 0.15

## Cc1cc2c(cc1CC(=O)c1sccc1S(=O)(=O)Nc1onc(C)c1Cl)OCO2 [SITAXENTAN]
[3]
  solubility: < 10 mg/mL
Rattus norvegicus [4]
  Effective dose: 5 mg/kg
[5]
  half-life: 4.1 h
[1]
  Relative ET-A IC50: 1
[2]
  Selectivity: 3210

## COC(=O)Cc1c(C)cc(C)c(NC(=O)c2sccc2S(=O)(=O)Nc2onc(C)c2Cl)c1C
[1]
  Relative ET-A IC50: 0.07
[2]
  Selectivity: 114000

## Cc1cc(C)c(NC(=O)c2sccc2S(=O)(=O)Nc2noc(C)c2Cl)c(C)c1CC#N
[3]
  solubility: 70 mg/mL (≈ 146 mM)
[5]
  half-life: 3.1 h
[1]
  Relative ET-A IC50: 0.06
[2]
  Selectivity: 8550

## Cc1cc(C)c(NC(=O)c2sccc2S(=O)(=O)Nc2onc(C)c2Cl)c(C)c1CC(=O)O
[1]
  Relative ET-A IC50: 0.12
[2]
  Selectivity: 59900

## Cc1cc(C)c(NC(=O)c2sccc2S(=O)(=O)Nc2onc(C)c2Cl)c(C)c1
[3]
  solubility: 23 mg/mL (≈ 52.3 mM)
[5]
  half-life: 2.5 h
[1]
  Relative ET-A IC50: 0.1
[2]
  Selectivity: 7050

## COc1c(C)cc(C)c(NC(=O)c2sccc2S(=O)(=O)Nc2onc(C)c2Cl)c1C
[3]
  solubility: < 10 mg/mL
[5]
  half-life: 1.8 h
[1]
  Relative ET-A IC50: 0.06
[2]
  Selectivity: 56400

## Cc1noc(NS(=O)(=O)c2ccsc2C(=O)Nc2c(C)c(CC#N)c(C)c(CC#N)c2C)c1Cl
[1]
  Relative ET-A IC50: 3110
[2]
  Selectivity: 3

## CCOC(=O)N(C(=O)c1sccc1S(=O)(=O)Nc1onc(C)c1Cl)c1c(C)cc(C)c(O)c1C
[1]
  Relative ET-A IC50: 5.56
[2]
  Selectivity: 1530

## COc1c(C)cc(C)c(CC(=O)c2sccc2S(=O)(=O)Nc2onc(C)c2Cl)c1C
[5]
  half-life: 3.86 h
[1]
  Relative ET-A IC50: 0.13
[2]
  Selectivity: 7640

## Cc1cc(C)c(OCC2CC2)c(C)c1NC(=O)c1sccc1S(=O)(=O)Nc1onc(C)c1Cl
[1]
  Relative ET-A IC50: 0.07
[2]
  Selectivity: 59400

## Cc1cc(C)c(N(C)C)c(C)c1NC(=O)c1sccc1S(=O)(=O)Nc1onc(C)c1Cl
[3]
  solubility: 50 mg/mL (≈ 104 mM)
[5]
  half-life: 1 h
[1]
  Relative ET-A IC50: 0.07
[2]
  Selectivity: 36600

## COC(=O)c1cc(C)cc(C)c1NC(=O)c1sccc1S(=O)(=O)Nc1onc(C)c1Cl
[1]
  Relative ET-A IC50: 0.16
[2]
  Selectivity: 36200

## Cc1cc(C)c(NC(=O)c2sccc2S(=O)(=O)Nc2onc(C)c2Cl)c(C)c1O
[3]
  solubility: 83 mg/mL (≈ 182 mM)
Rattus norvegicus [4]
  Effective dose: 5 mg/kg
[5]
  half-life: 7.3 h
[1]
  Relative ET-A IC50: 0.11
[2]
  Selectivity: 10900

## CC(=O)OCc1c(C)cc(C)c(NC(=O)c2sccc2S(=O)(=O)Nc2onc(C)c2C)c1C
[1]
  Relative ET-A IC50: 0.06
[2]
  Selectivity: 160000

## Cc1cc(C)c(OC(=S)N(C)C)c(C)c1NC(=O)c1sccc1S(=O)(=O)Nc1onc(C)c1Cl
[1]
  Relative ET-A IC50: 0.09
[2]
  Selectivity: 22600

## Cc1cc2c(cc1C(C)C(=O)c1sccc1S(=O)(=O)Nc1onc(C)c1Cl)OCO2 (stereo not drawn)
[1]
  Relative ET-A IC50: 5.63

## Cc1cc(C)c(NC(=O)c2sccc2S(=O)(=O)Nc2onc(C)c2C)c(C)c1CO
[1]
  Relative ET-A IC50: 0.07
[2]
  Selectivity: 30400

## Cc1cc(C)c(CNC(=O)c2sccc2S(=O)(=O)Nc2onc(C)c2Cl)c(C)c1
[1]
  Relative ET-A IC50: 1.15e+06
[2]
  Selectivity: 0.004

## COc1cc(C#N)c(NC(=O)c2sccc2S(=O)(=O)Nc2onc(C)c2Cl)c(OC)c1OC
[3]
  solubility: 43 mg/mL (≈ 83.8 mM)
[5]
  half-life: < 1 h
[1]
  Relative ET-A IC50: 0.01
[2]
  Selectivity: 29200

## Cc1cc2c(cc1C(CC(=O)O)C(=O)c1sccc1S(=O)(=O)Nc1onc(C)c1Cl)OCO2 (stereo not drawn)
[1]
  Relative ET-A IC50: 5.36

## CC(=O)OCc1c(C)cc(C)c(NC(=O)c2sccc2S(=O)(=O)Nc2onc(C)c2Cl)c1C
Rattus norvegicus [4]
  Effective dose: 5 mg/kg
[5]
  half-life: 0.5 h
[1]
  Relative ET-A IC50: 0.06
[2]
  Selectivity: 850000

## Cc1cc(C)c(OC(N)=O)c(C)c1NC(=O)c1sccc1S(=O)(=O)Nc1onc(C)c1Cl
Rattus norvegicus [6]
  T1/2: Not Active
[1]
  Relative ET-A IC50: 0.34
[2]
  Selectivity: 6700

## CC(=O)Oc1c(C)cc(C)c(NC(=O)c2sccc2S(=O)(=O)Nc2onc(C)c2Cl)c1C
[1]
  Relative ET-A IC50: 0.11
[2]
  Selectivity: 6970

## Cc1cc(C)c(OS(=O)(=O)N(C)C)c(C)c1NC(=O)c1sccc1S(=O)(=O)Nc1onc(C)c1Cl
[1]
  Relative ET-A IC50: 2.3
[2]
  Selectivity: 1630

## COC(=O)c1c(C)cc(C)c(NC(=O)c2sccc2S(=O)(=O)Nc2onc(C)c2Cl)c1C
[1]
  Relative ET-A IC50: 0.21
[2]
  Selectivity: 41900

## Cc1cc2c(cc1C(CCBr)C(=O)c1sccc1S(=O)(=O)Nc1onc(C)c1Cl)OCO2 (stereo not drawn)
[1]
  Relative ET-A IC50: 38.4
[2]
  Selectivity: 59

## Cc1cc(C)c(NC(=O)c2sccc2S(=O)(=O)Nc2onc(C)c2Cl)c(C)c1CO
[3]
  solubility: 65 mg/mL (≈ 138 mM)
Rattus norvegicus [4]
  Effective dose: 15 mg/kg
[5]
  half-life: 1.4 h
[1]
  Relative ET-A IC50: 0.04
[2]
  Selectivity: 111000

## Cc1cc(C)c(NC(=O)c2sccc2S(=O)(=O)Nc2onc(C)c2C)c(C)c1CC#N
[3]
  solubility: < 10 mg/mL
[5]
  half-life: 1.8 h
[1]
  Relative ET-A IC50: 0.1
[2]
  Selectivity: 14600

## Cc1cc(C)c(NC(=O)c2sccc2S(=O)(=O)Nc2onc(C)c2Cl)c(C)c1CN(C)C
[1]
  Relative ET-A IC50: 0.88

## CC(=O)OCc1c(C)cc(C)c(NC(=O)c2sccc2S(=O)(=O)Nc2noc(C)c2Cl)c1C
[1]
  Relative ET-A IC50: 0.03
[2]
  Selectivity: 38400

## Cc1cc(C)c(C(=O)O)c(C)c1NC(=O)c1sccc1S(=O)(=O)Nc1onc(C)c1Cl
[1]
  Relative ET-A IC50: 0.79

## Cc1cc(C)c(NC(=O)c2sccc2S(=O)(=O)Nc2noc(C)c2Cl)c(C)c1CO
[1]
  Relative ET-A IC50: 0.06
[2]
  Selectivity: 3500

## Cc1cc(C)c(NC(=O)c2sccc2S(=O)(=O)Nc2onc(C)c2Cl)c(C)c1C#N
[3]
  solubility: 37 mg/mL (≈ 79.6 mM)
[5]
  half-life: 1.8 h
[1]
  Relative ET-A IC50: 0.1
[2]
  Selectivity: 37700

## Cc1cc(C)c(NS(C)(=O)=O)c(C)c1NC(=O)c1sccc1S(=O)(=O)Nc1onc(C)c1Cl
[3]
  solubility: < 10 mg/mL
[5]
  half-life: 2.1 h
[1]
  Relative ET-A IC50: 0.11
[2]
  Selectivity: 41700

## COC(=O)Oc1c(C)cc(C)c(NC(=O)c2sccc2S(=O)(=O)Nc2onc(C)c2Cl)c1C
Rattus norvegicus [6]
  T1/2: Not Active
[1]
  Relative ET-A IC50: 0.05
[2]
  Selectivity: 22200

## Cc1nc(C)c(NC(=O)c2sccc2S(=O)(=O)Nc2onc(C)c2Cl)c(C)n1
[1]
  Relative ET-A IC50: 0.25
[2]
  Selectivity: 9160

## Cc1cc(C)c(CC(=O)c2sccc2S(=O)(=O)Nc2onc(C)c2Cl)c(C)c1
[1]
  Relative ET-A IC50: 0.24
[2]
  Selectivity: 9390

## Cc1cc(C)c(CC(=O)c2sccc2S(=O)(=O)Nc2onc(C)c2Cl)c(C)c1O
[5]
  half-life: 3.9 h
[1]
  Relative ET-A IC50: 0.08
[2]
  Selectivity: 10800

Source: ChEMBL document CHEMBL1132155, “Endothelin antagonists: substituted mesitylcarboxamides with high potency and selectivity for ET(A) receptors” (J Med Chem, 1999)
